The nature of data set [1]: Drug loading capacity in PSMA-b-PS NPs. Format: physicochemical. The following applies: mg drug loaded/mg NPs × 100, PSMA-b-PS NPs. Summed up: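 Test compounds in chloroform (3 mg mL−1) stirred with aqueous NPs at 1:3 drug:NP weight ratio, left uncovered overnight to evaporate solvent (acetone in some runs). Insoluble drug removed by two 4000 rpm spins, and unloaded drug by 100 000 MWCO centrifugal filtration (2000 rpm, 10 min). Quantified by C18 reversed-phase HPLC at 210 nm against methanol standards. LC = mg drug loaded/mg NPs × 100.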

The next data set relates to MV411 cells. Put plainly: alamarBlue cell viability. Format: cell-based. In general terms: The colour change of resazurin is a common sign of viable cells or microbes.
The subject of another data set is M9-ENL1 cells. Put plainly: MTT cell viability assay with M9-ENL1 cells. Format: cell-based. On the technique in general: Tetrazolium dyes change colour on reduction, which living cells bring about.
Data set [2] in a line: Drug release from PSMA-b-PS based NPs. Format: physicochemical. The following applies: for release half-life from NPs: PSMA-b-PS NPs, PBS pH 7.4, 37 °C. Put shortly: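 Loaded NPs dialysed (6–8 kDa MWCO) against phosphate-buffered saline, pH 7.4, 37 °C. Aliquots taken at 0, 1, 2, 4, 6, 8, 24, 48 and 72 h, with sink medium replaced at 2, 8, 24 and 48 h. Each aliquot mixed with an equal volume of methanol and analysed by C18 HPLC with 210 nm detection.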

The nature of data set [3]: Serum stability of MCL analogs. Format: in vitro ADME, mouse.

Results on 3 compounds are retold here after publication PMC8791645 (Advanced therapeutics, 2021).

SMILES strings stand for the structures. Like-named read-outs stand apart in the source and are kept apart here.

`C=C1C(=O)O[C@H]2[C@H]1CCC(C)=C1CC[C@@](C)(O)[C@@H]12` [MCL, Micheliolide, reference compound]: the “loading capacity (LC)” value in data set [1] is “≈ 14%”. Also, the CC50 in the data set on MV411 cells (Homo sapiens, MV4-11, 24 h, read-out: LC50 MV-411) was determined as 5.6 ± 2.8 µM; in the data set on M9-ENL1 cells (M9-ENL1, 24 h, read-out: LC50 M9-ENL1), 15.4 ± 1.1 µM. The “release half-life from NPs” value in data set [2] came to 19.8 min.
With `C=C1C(=O)O[C@H]2[C@H]1CCC(C)=C1[C@H](OC(=O)c3ccc(C(F)(F)F)cc3)C[C@@](C)(O)[C@@H]12` [MCL-13], the CC50 in the data set on MV411 cells is 1.8 ± 0.7 µM; in the data set on M9-ENL1 cells it was 1.8 ± 1 µM.
`C=C1C(=O)O[C@H]2[C@H]1CCC(COC(=O)c1cc(C(F)(F)F)cc(C(F)(F)F)c1)=C1CC[C@@](C)(O)[C@@H]12` [MCL-19]: the CC50 with MV411 cells was found to be 1.7 ± 0.9 µM; in the data set with M9-ENL1 cells, 4.1 ± 1.1 µM. In addition, in data set [2], the “release half-life from NPs” value is 540 min. Besides, in data set [2] (from 0–8 h), the “release rate from NPs” value came to 5.7 h⁻¹. Also, the hydrolysis in data set [3] (free compound, 24 h incubation in both 50% and 100% serum) is on record as 80–90%. Also, the “degradation half-life in serum” value in data set [3] (free drug, 50% serum) came to 18 min. Further, the intact compound in data set [3] (free drug, 50% serum, after 8 h of incubation) was found to be 7 ± 2%.
